Measurements from ChEMBL document CHEMBL3352487, “Synthesis, antibacterial activity, and biological evaluation of formyl hydroxyamino derivatives as novel potent peptide deformylase inhibitors against drug-resistant bacteria” (Eur J Med Chem, 2014).
Converted amounts (≈) assume the structure as drawn.

What was measured:
[1] = tested on: Haemophilus influenzae; assay: Antimicrobial activity against AcrA-deficient Haemophilus influenzae H128 after 24 hrs by broth microdilution method; type: functional; details: H128, 24 h
Procedure, shortened: (§1)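 Broth microdilution following NCCLS M7-A4; ATCC strains and clinical isolates from a provincial hospital.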

[2] = molecular target: T1, hERG (KCNH2) (Homo sapiens, UniProt Q12809); assay: Inhibition of human ERG at 10 uM
[3] = Half life in Sprague-Dawley rat at 5 mg/kg, iv; type: ADME, organism-based; set-up: dose 5 mg/kg, route intravenous; details: in vivo
[4] = tested on: Streptococcus pneumoniae; assay: Antimicrobial activity against Streptococcus pneumoniae N1387 after 24 hrs by broth microdilution method; type: functional; details: N1387, 24 h; procedure, shortened: as §1
[5] = tested on: Staphylococcus aureus; assay: Antimicrobial activity against methicillin-resistant Staphylococcus aureus after 24 hrs by broth microdilution method; type: functional
Procedure, shortened: (§2)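 Broth microdilution following NCCLS M7-A4, using ATCC strains and clinical isolates from a provincial hospital.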

[6] = Tmax in Sprague-Dawley rat at 25 mg/kg, po; type: ADME, organism-based; set-up: dose 25 mg/kg, route oral; details: in vivo
[7] = tested on: Staphylococcus epidermidis; assay: Antimicrobial activity against Staphylococcus epidermidis after 24 hrs by broth microdilution method; type: functional; procedure, shortened: as §1
[8] = tested on: Streptococcus pneumoniae; assay: Antimicrobial activity against Streptococcus pneumoniae 1629 after 24 hrs by broth microdilution method; type: functional; details: Streptococcus pneumoniae, 1629, 24 h; procedure, shortened: as §1
[9] = Cmax in Sprague-Dawley rat at 25 mg/kg, po; type: ADME, organism-based; set-up: dose 25 mg/kg, route oral; details: in vivo
[10] = tested on: Staphylococcus aureus; assay: Antimicrobial activity against Staphylococcus aureus WCUH29 after 24 hrs by broth microdilution method; type: functional; details: WCUH29, 24 h; procedure, shortened: as §1
[11] = tested on: Haemophilus influenzae; assay: Antimicrobial activity against Haemophilus influenzae H128 after 24 hrs by broth microdilution method; type: functional; details: H128, 24 h; procedure, shortened: as §1
[12] = tested on: Escherichia coli; assay: Antimicrobial activity against Escherichia coli isolate 1 after 24 hrs by broth microdilution method; type: functional; details: isolate 1, 24 h; procedure, shortened: as §1
[13] = tested on: Moraxella catarrhalis; assay: Antimicrobial activity against Moraxella catarrhalis 1502 after 24 hrs by broth microdilution method; type: functional; details: Moraxella catarrhalis, 1502, 24 h; procedure, shortened: as §1
[14] = Clearance in Sprague-Dawley rat at 5 mg/kg, iv; type: ADME, organism-based; set-up: dose 5 mg/kg, route intravenous; details: in vivo
[15] = tested on: Enterococcus faecalis; assay: Antimicrobial activity against Enterococcus faecalis Isolate 1 after 24 hrs by broth microdilution method; type: functional; details: Isolate 1, 24 h; procedure, shortened: as §1
[16] = tested on: Streptococcus pyogenes; assay: Antimicrobial activity against Streptococcus pyogenes 1307006P after 24 hrs by broth microdilution method; type: functional; procedure, shortened: as §1
[17] = Mean residence time (0 to t) in Sprague-Dawley rat at 5 mg/kg, iv; type: ADME, organism-based; set-up: dose 5 mg/kg, route intravenous; details: in vivo
[18] = AUC (0 to t) in Sprague-Dawley rat at 25 mg/kg, po; type: ADME, organism-based; set-up: dose 25 mg/kg, route oral; details: plasma
[19] = Volume of distribution at steady state in Sprague-Dawley rat at 5 mg/kg, iv; type: ADME, organism-based; set-up: dose 5 mg/kg, route intravenous; details: in vivo, read-out: Vdss
[20] = AUC (0 to t) in Sprague-Dawley rat at 5 mg/kg, iv; type: ADME, organism-based; set-up: dose 5 mg/kg, route intravenous; details: plasma
[21] = tested on: Streptococcus pneumoniae; assay: Antimicrobial activity against Streptococcus pneumoniae ERY2 after 24 hrs by broth microdilution method; type: functional; details: ERY2, 24 h; procedure, shortened: as §1
[22] = tested on: Streptococcus pyogenes; assay: Antimicrobial activity against Streptococcus pyogenes 1308007P after 24 hrs by broth microdilution method; type: functional; procedure, shortened: as §1
[23] = tested on: Escherichia coli; assay: Antimicrobial activity against Escherichia coli isolate 3 after 24 hrs by broth microdilution method; type: functional; details: isolate 3, 24 h; procedure, shortened: as §1
[24] = AUC (0 to infinity) in Sprague-Dawley rat at 5 mg/kg, iv; type: ADME, organism-based; set-up: time infinity, dose 5 mg/kg, route intravenous; details: plasma
[25] = molecular target: T1, hERG (KCNH2); assay: Inhibition of human ERG at 1 uM
[26] = tested on: Staphylococcus aureus; assay: Antimicrobial activity against Staphylococcus aureus OXFORD after 24 hrs by broth microdilution method; type: functional; procedure, shortened: as §2
[27] = tested on: Haemophilus influenzae; assay: Antimicrobial activity against Haemophilus influenzae Q1 after 24 hrs by broth microdilution method; type: functional; details: Q1, 24 h; procedure, shortened: as §1
[28] = tested on: Staphylococcus aureus; assay: Antimicrobial activity against Staphylococcus aureus after 24 hrs by broth microdilution method; type: functional; procedure, shortened: as §1
[29] = Half life in Sprague-Dawley rat at 25 mg/kg, po; type: ADME, organism-based; set-up: dose 25 mg/kg, route oral; details: in vivo
[30] = AUC (0 to infinity) in Sprague-Dawley rat at 25 mg/kg, po; type: ADME, organism-based; set-up: dose 25 mg/kg, route oral, time infinity; details: plasma
[31] = Mean residence time (0 to t) in Sprague-Dawley rat at 25 mg/kg, po; type: ADME, organism-based; set-up: dose 25 mg/kg, route oral; details: in vivo
[32] = tested on: Escherichia coli; assay: Antimicrobial activity against Escherichia coli isolate 2 after 24 hrs by broth microdilution method; type: functional; details: isolate 2, 24 h; procedure, shortened: as §1
[33] = Oral bioavailability in Sprague-Dawley rat at 25 mg/kg; type: ADME, organism-based; details: in vivo
[34] = tested on: Staphylococcus aureus; assay: Antimicrobial activity against methicillin-susceptible Staphylococcus aureus after 24 hrs by broth microdilution method; type: functional; procedure, shortened: as §1
[35] = tested on: Enterococcus faecium; assay: Antimicrobial activity against Enterococcus faecium X7501 after 24 hrs by broth microdilution method; type: functional; details: X7501, 24 h; procedure, shortened: as §1

T1 sequence (Q12809 whole entry): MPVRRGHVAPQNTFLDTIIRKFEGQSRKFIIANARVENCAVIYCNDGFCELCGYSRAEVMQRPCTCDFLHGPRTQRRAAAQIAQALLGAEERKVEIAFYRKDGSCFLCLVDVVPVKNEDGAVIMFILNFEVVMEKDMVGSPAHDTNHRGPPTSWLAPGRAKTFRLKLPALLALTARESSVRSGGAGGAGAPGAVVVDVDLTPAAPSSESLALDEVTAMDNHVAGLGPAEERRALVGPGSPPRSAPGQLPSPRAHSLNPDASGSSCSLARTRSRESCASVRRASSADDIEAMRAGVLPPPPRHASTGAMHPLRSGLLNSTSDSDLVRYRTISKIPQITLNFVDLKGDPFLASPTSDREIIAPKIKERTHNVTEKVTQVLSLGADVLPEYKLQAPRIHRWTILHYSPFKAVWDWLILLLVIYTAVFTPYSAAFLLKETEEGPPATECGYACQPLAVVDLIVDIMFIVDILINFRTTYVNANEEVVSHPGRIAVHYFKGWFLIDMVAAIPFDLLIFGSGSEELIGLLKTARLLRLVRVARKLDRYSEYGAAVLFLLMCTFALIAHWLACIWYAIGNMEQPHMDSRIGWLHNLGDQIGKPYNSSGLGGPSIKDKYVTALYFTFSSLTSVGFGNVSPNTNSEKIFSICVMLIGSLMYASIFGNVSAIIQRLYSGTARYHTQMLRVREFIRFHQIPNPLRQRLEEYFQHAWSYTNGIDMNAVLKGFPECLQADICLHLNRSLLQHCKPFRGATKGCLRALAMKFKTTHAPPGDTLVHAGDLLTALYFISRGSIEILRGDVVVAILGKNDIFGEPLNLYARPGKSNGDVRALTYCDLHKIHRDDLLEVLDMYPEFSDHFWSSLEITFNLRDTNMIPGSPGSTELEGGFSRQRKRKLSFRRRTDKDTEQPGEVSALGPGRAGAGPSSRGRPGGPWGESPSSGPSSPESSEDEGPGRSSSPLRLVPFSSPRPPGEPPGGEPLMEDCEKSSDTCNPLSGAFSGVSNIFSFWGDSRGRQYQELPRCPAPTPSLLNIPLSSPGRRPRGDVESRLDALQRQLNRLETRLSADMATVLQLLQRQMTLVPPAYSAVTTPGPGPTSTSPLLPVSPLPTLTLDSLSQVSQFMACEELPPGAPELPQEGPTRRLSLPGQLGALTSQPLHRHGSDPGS

Q: What does the source list for `O=CN(O)C[C@@H](CC1CCCC1)C(=O)N1CC=C[C@H]1C(=O)Nc1ccc(F)c[n+]1[O-]`?
A: MIC [1]: ≤ 0.06 µg/mL; inhibition at 10 µM [2]: 0.89%; half-life [3]: 48.4 min; MIC [4]: 0.125 µg/mL (≈ 0.297 µM); MIC [5]: 0.25 µg/mL (≈ 0.595 µM); Tmax [6]: 22.5 min; MIC [7]: 0.25 µg/mL (≈ 0.595 µM); MIC [8]: 0.5 µg/mL (≈ 1.19 µM); Cmax [9]: 956 ng/mL; MIC [10]: 0.125 µg/mL (≈ 0.297 µM); MIC [11]: 2 µg/mL (≈ 4.76 µM); MIC [12]: 64 µg/mL (≈ 152 µM); MIC [13]: ≤ 0.06 µg/mL; clearance [14]: 51.7 mL/min/kg; MIC [15]: 2 µg/mL (≈ 4.76 µM); MIC [16]: 0.25 µg/mL (≈ 0.595 µM); MRT last [17]: 30.2 min; AUC(0-t) [18]: 1630 ng·h/mL; Vd [19]: 1.6 L/kg; AUC(0-t) [20]: 1610 ng·h/mL; MIC [21]: 0.25 µg/mL (≈ 0.595 µM); MIC [22]: 0.5 µg/mL (≈ 1.19 µM); MIC [23]: 64 µg/mL (≈ 152 µM); AUC(0-inf) [24]: 1620 ng·h/mL; inhibition at 1 µM [25]: 1.15%; MIC [26]: 0.5 µg/mL (≈ 1.19 µM); MIC [27]: 1 µg/mL (≈ 2.38 µM); MIC [28]: 0.25 µg/mL (≈ 0.595 µM); half-life [29]: 155 min; AUC(0-inf) [30]: 1810 ng·h/mL; MRT last [31]: 121 min; MIC [32]: 32 µg/mL (≈ 76.1 µM); bioavailability [33]: 22.4%; MIC [34]: 0.5 µg/mL (≈ 1.19 µM); MIC [35]: 1 µg/mL (≈ 2.38 µM)
